The values below come from ChEMBL document CHEMBL1144556, “Design, synthesis, and SAR analysis of novel selective sigma1 ligands” (Bioorg Med Chem, 2007).

The species entered for one assay is Cavia porcellus. Kind of assay: Selectivity for sigma 1 receptor over sigma 2 receptor in guinea pig brain membranes. The format is cell membranes. The following applies: Membrane.
Assay [1] concerns the target Sigma non-opioid intracellular receptor 1 (Cavia porcellus, UniProt Q60492). Kind of assay: Displacement of [3H](+)-pentazocine from sigma 1 receptor in guinea pig brain membrane. The format is cell membranes. The method, boiled down:
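Guinea pig brain (minus cerebella) membranes were homogenized in ice-cold 0.32 M sucrose, pH 7.4, washed in 10 mM Tris-HCl, pH 7.4, and stored at −80 °C. Tritiated (+)-pentazocine (28 Ci/mmol; Kd 1.6 ± 0.3 nM, n = 3) was incubated with test compounds from 10^-11 to 10^-5 M in Tris-HCl, pH 7.4, for 150 min at 37 °C. Haloperidol defined nonspecific binding. Reactions were stopped by filtration through PEI-presoaked glass fiber filters.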

Assay [2] is described as follows: Displacement of [3H]DTG from sigma 2 receptor in guinea pig brain membrane. The format is cell membranes, Cavia porcellus. The essentials: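 Guinea pig brain membranes were incubated with test compounds, with 400 nM (+)-SKF10,047 added to mask σ1 sites. Incubation was in 50 mM Tris-HCl, pH 8.0, for 120 min at room temperature. Reactions were stopped with ice-cold 10 mM Tris-HCl, pH 8.0, and filtered through glass fiber filters presoaked in 0.5% poly(ethylenimine).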

Sigma non-opioid intracellular receptor 1, sequence (Q60492 whole entry): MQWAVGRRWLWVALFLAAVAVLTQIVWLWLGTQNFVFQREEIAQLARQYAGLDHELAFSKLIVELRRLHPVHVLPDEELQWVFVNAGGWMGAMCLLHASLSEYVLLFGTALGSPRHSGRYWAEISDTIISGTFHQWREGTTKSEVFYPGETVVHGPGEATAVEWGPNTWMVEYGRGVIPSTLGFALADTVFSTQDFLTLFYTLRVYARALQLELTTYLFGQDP

The term Ki denotes a dissociation constant, usually derived from enzyme kinetics or from competition with a known ligand. A higher Ki goes with a looser hold on the target. Consider `C/C(=C\CN(C)C)c1ccc2ccccc2c1`, for which the Ratio Ki in the assay listed under Cavia porcellus worked out at 7.5. For the same compound, the results for the Ki in assay [1] and in assay [2] were 19.8 nM and 148 nM, respectively.

On to `CC(CCN(C)Cc1ccccc1)c1ccc(-c2ccccc2)cc1` (stereo not given), for which the Ratio Ki in the assay listed under Cavia porcellus came out at 102. The Ki in assay [1] amounted to 5.8 nM; in assay [2], 591 nM.

For the compound `CC(CCN(C)Cc1ccccc1)c1ccc2ccccc2c1` (stereo not given), the Ratio Ki in the assay listed under Cavia porcellus amounted to 25.7. Also, the Ki turned out to be 5.4 nM in assay [1] and 139 nM in assay [2].

As for `CC(CCN(C)C)c1ccc(-c2ccccc2)cc1` (stereo not given), the Ratio Ki in the assay filed under Cavia porcellus amounted to 158. Further, the inhibition constant (Ki) in assay [1] is 1.02 nM; in assay [2], 161 nM.

`CN(C)CCC(C)(O)c1ccc2ccccc2c1` (racemic): the Ratio Ki in the assay listed under Cavia porcellus was determined as 6.8. The inhibitory constant (Ki) is 25 nM in assay [1] and 171 nM in assay [2].

For the compound `C/C(=C\CN(C)C)c1ccc(-c2ccccc2)cc1`, the Ratio Ki in the assay filed under Cavia porcellus is 75.7. Moreover, the inhibition constant Ki came out at 1.4 nM in assay [1] and 106 nM in assay [2].

Consider `C/C(=C\CN(C)Cc1ccccc1)c1ccc2ccccc2c1`, for which the Ratio Ki in the assay listed under Cavia porcellus worked out at 111. Further, the Ki worked out at 7.88 nM in assay [1] and 873 nM in assay [2].

Take `C/C(=C\CN(C)C)c1ccc2cc(O)ccc2c1`: in the assay listed under Cavia porcellus, the Ratio Ki is 6.1. Further, the Ki in assay [1] came to 229 nM; in assay [2], 1390 nM.

`COc1ccc2cc(C(C)CCN(C)C)ccc2c1` (racemic): the Ratio Ki in the assay listed under Cavia porcellus is 26.3. Besides, the Ki in assay [1] stood at 2.3 nM; in assay [2] it was 60.4 nM.

Consider `COc1ccc2cc(/C(C)=C/CN(C)C)ccc2c1`, for which, in the assay filed under Cavia porcellus, the Ratio Ki worked out at 46. Moreover, the inhibitory constant (Ki) in assay [1] was found to be 21.4 nM; in assay [2] it was 985 nM.

Regarding `CC(CCN(C)C)c1ccc2cc(O)ccc2c1` (racemic), the Ratio Ki in the assay filed under Cavia porcellus is 70. The values for the Ki in assay [1] and in assay [2] were 19 nM and 1330 nM, respectively.

`C/C(=C\CN(C)Cc1ccccc1)c1ccc(-c2ccccc2)cc1`: the Ratio Ki in the assay filed under Cavia porcellus came out at 12. In addition, the Ki in assay [1] was determined as 6.32 nM; in assay [2], 75.7 nM.

As for `CC(CCN(C)C)c1cccc2ccccc12` (stereo not given), the Ratio Ki in the assay listed under Cavia porcellus came out at 4.3. The Ki worked out at 47.2 nM in assay [1] and 205 nM in assay [2].

In the case of `C/C(=C\CN(C)C)c1cccc2ccccc12`, the Ratio Ki in the assay listed under Cavia porcellus was found to be 6.87. Moreover, the figures for the Ki in assay [1] and in assay [2] were 102 nM and 701 nM, respectively.

As to `CC(CCN(C)C)c1ccc2ccccc2c1` (stereo not given), the Ratio Ki in the assay filed under Cavia porcellus was determined as 22.5. Besides, the inhibitory constant (Ki) was 1.95 nM in assay [1] and 43.8 nM in assay [2].
